{"source": "ChEMBL document CHEMBL3596173", "about": "“Structural Requirements for CNS Active Opioid Glycopeptides” (J Med Chem, 2015)", "key": {"[1]": {"molecular_target": "T1, Delta-type opioid receptor (Homo sapiens, UniProt P41143)", "T1 sequence (P41143 whole entry)": "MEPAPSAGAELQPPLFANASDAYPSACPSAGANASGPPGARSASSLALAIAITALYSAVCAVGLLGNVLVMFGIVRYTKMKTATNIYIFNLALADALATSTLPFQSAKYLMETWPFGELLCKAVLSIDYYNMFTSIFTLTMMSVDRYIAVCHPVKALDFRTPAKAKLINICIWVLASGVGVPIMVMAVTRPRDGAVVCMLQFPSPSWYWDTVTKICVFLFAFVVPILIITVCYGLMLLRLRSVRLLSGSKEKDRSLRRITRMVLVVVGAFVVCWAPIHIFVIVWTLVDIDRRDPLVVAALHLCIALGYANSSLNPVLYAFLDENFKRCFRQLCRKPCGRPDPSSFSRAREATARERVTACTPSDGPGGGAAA", "test": "Displacement of [3H]-naltrindole from human delta opioid receptor expressed in CHO cells at 10 uM after 3 hrs by scintillation counting analysis relative to control", "format": "cell-based"}, "[2]": {"molecular_target": "T2, Kappa-type opioid receptor (Homo sapiens, UniProt P41145)", "T2 sequence (P41145 whole entry)": "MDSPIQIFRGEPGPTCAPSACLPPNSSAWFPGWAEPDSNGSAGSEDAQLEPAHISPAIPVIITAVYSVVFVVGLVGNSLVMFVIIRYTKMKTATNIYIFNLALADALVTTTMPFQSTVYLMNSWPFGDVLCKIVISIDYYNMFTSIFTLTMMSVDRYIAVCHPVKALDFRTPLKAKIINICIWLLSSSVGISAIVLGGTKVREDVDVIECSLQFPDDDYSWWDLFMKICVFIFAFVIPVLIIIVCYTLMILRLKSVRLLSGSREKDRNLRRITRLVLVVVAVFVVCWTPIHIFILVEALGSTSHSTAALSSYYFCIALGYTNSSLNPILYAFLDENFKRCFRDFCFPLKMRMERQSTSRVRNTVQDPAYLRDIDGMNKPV", "test": "Displacement of [3H]-U69593 from human kappa opioid receptor expressed in CHO cells at 10 uM after 60 mins by scintillation counting analysis […]", "format": "cell-based"}, "[3]": {"molecular_target": "Mu-type opioid receptor (Homo sapiens, UniProt P35372)", "sequence (P35372 whole entry)": "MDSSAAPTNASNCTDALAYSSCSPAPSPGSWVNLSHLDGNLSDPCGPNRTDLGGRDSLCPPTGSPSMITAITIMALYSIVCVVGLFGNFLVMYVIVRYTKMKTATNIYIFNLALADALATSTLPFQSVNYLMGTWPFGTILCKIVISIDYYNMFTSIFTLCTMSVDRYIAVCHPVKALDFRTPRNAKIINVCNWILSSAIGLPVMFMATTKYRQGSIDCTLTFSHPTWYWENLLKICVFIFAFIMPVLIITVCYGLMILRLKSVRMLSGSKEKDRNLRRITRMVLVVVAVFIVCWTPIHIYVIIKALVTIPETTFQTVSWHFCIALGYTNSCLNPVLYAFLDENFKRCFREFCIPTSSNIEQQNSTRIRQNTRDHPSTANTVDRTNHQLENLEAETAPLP", "test": "Displacement of [3H]-DAMGO from human mu opioid receptor expressed in CHO cells after 60 mins by scintillation counting analysis", "format": "cell-based", "how_it_was_run": "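Membranes from CHO cells stably expressing human μ receptor were incubated with 0.25 nM (final) [3H]DAMGO in 50 mM Tris-HCl pH 7.5 for 60 min at 25 °C. Bound radioligand was separated by glass-fiber filtration with cold buffer washes and counted by scintillation. IC50 came from a least-squares log-probit fit, and Ki from IC50/(1+S).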"}, "[4]": {"molecular_target": "T1, Delta-type opioid receptor", "test": "Binding affinity to delta opioid receptor (unknown origin)", "how_it_was_run": "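Membranes from CHO cells stably expressing the human δ-opioid receptor. Incubated 3 h at 25 °C with 0.2 nM [3H]naltrindole in 50 mM Tris-HCl, pH 7.5. Nonspecific binding with 100 μM naloxone. Glass-fibre filtration, cold-buffer washes, scintillation counting. IC50 from log-probit least-squares fit, converted to Ki.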"}, "[5]": {"molecular_target": "T2, Kappa-type opioid receptor", "test": "Binding affinity to kappa opioid receptor (unknown origin)", "how_it_was_run": "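CHO cell membranes stably expressing the human κ-opioid receptor. Incubated with 1 nM [3H]U69,593 for 60 min at 25 °C in 50 mM Tris-HCl, pH 7.5. Naloxone 10 μM defined nonspecific binding. Filters presoaked at least 30 min in 0.1% polyethylenimine, then washed and counted. Ki calculated from IC50 (log-probit fit).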"}, "[6]": {"test_system": "Mus musculus", "test": "Antinociceptive activity in icv dosed CD-1 mouse by 55 degC warm water tail-flick test", "format": "functional", "how_it_was_run": "(§1)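 Male CD-1 mice (27−30 g), 8−10 per group. Compound in distilled water, given icv under light ether anaesthesia, 2 mm caudal and 2 mm lateral from bregma. 55 °C warm-water tail-flick: baseline latency taken first, and mice not responding within 5 s excluded. Retested at various times after dosing. %Antinociception = 100(test − control latency)/(10 − control latency). A50 doses derived.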"}, "[7]": {"test_system": "Mus musculus", "test": "Antinociceptive activity in iv dosed CD-1 mouse assessed as time required to show maximum activity by 55 degC warm water tail-flick test", "format": "functional", "how_it_was_run": "(§2)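 Male CD-1 mice (27−30 g), 8−10 per group. Compound in 0.9% saline, injected into the tail vein at 0.1 mL/10 g after the vein was dilated in 40 °C water. Tail immersion in 55 °C water, with baseline latency first and 5 s non-responders excluded. Tested at intervals post-dose. %Antinociception = 100(test − control latency)/(10 − control latency). A50 values obtained.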"}, "[8]": {"molecular_target": "T2, Kappa-type opioid receptor", "test": "Displacement of [3H]-U69593 from human kappa opioid receptor expressed in CHO cells after 60 mins by scintillation counting analysis", "format": "cell-based", "how_it_was_run": "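Human κ receptor stably expressed in CHO cells was used as a membrane prep. It was incubated with 1 nM (final) [3H]U69,593 for 60 min at 25 °C in 50 mM Tris-HCl pH 7.5, with 10 μM naloxone defining nonspecific binding. Samples were filtered through glass-fiber filters presoaked ≥30 min in 0.1% polyethylenimine, washed cold and scintillation counted. Ki was derived from a log-probit IC50 via IC50/(1+S).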"}, "[9]": {"test_system": "Mus musculus", "test": "Antinociceptive activity in iv dosed CD-1 mouse by 55 degC warm water tail-flick test", "format": "functional", "how_it_was_run": "as §2"}, "[10]": {"test_system": "Mus musculus", "test": "Antinociceptive activity in icv dosed CD-1 mouse assessed as time required to show maximum activity by 55 degC warm water tail-flick test", "format": "functional", "how_it_was_run": "as §1"}, "[11]": {"molecular_target": "T1, Delta-type opioid receptor", "test": "Displacement of [3H]-naltrindole from human delta opioid receptor expressed in CHO cells after 3 hrs by scintillation counting analysis", "format": "cell-based", "how_it_was_run": "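Binding used CHO-cell membranes bearing human δ receptor and 0.2 nM (final) [3H]naltrindole, incubated 3 h at 25 °C in 50 mM Tris-HCl pH 7.5. Nonspecific binding was defined with 100 μM naloxone. Samples were glass-fiber filtered, washed with cold buffer and scintillation counted. IC50 came from a log-probit least-squares fit and was converted to Ki as IC50/(1+S).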"}, "[12]": {"test_system": "Mus musculus", "test": "Antinociceptive activity in icv dosed CD-1 mouse assessed as time duration of activity by 55 degC warm water tail-flick test", "format": "functional", "how_it_was_run": "as §1"}}, "note": "Starred links: 1 amine or outer side, 2 acyl side, 3 side chain; linkers in the order of their positions; H or OH if unused. Positions of bridges follow the written chain, without caps; N, C: chain ends. Non-standard residues stand in square brackets, D forms with d. Residues, ends and D or L forms follow the SMILES beside them. *: point of attachment. βGlc = OC[C@H]1O[C@@H](*)[C@H](O)[C@@H](O)[C@@H]1O; dPen = CC(C)(S)[C@@H](N)C(=O)O; CH2CH2 = C(C[*:2])[*:1]; Aib = CC(C)(N)C(=O)O; Ava = NCCCCC(=O)O; GABA = NCCCC(=O)O"}
{"compound": "CC(C)C[C@H](NC(=O)[C@H](CO[C@@H]1O[C@H](CO)[C@@H](O)[C@H](O)[C@H]1O)NC(=O)[C@H](CCCCN)NC(=O)[C@H](CC(C)C)NC(=O)[C@H](C)NC(=O)[C@H](CC(N)=O)NC(=O)[C@H](CCC(=O)O)NC(=O)C(C)(C)NC(=O)[C@H](CC(C)C)NC(=O)[C@H](CC(N)=O)NC(=O)CNC(=O)CNC(=O)[C@H](Cc1ccccc1)N(C)C(=O)CNC(=O)[C@@H](C)NC(=O)[C@@H](N)Cc1ccc(O)cc1)C(N)=O", "values": [{"measurement": "Activity", "setting": "[1]", "result": 0, "unit": "%"}, {"measurement": "Activity", "setting": "[2]", "result": 0, "unit": "%"}, {"measurement": "Ki", "setting": "[3]", "result": 1200, "unit": "nM"}]}
{"compound": "CC(C)C[C@H](NC(=O)[C@H](CO[C@@H]1O[C@H](CO)[C@@H](O)[C@H](O)[C@H]1O)NC(=O)[C@H](CCCCN)NC(=O)[C@H](CC(C)C)NC(=O)[C@H](C)NC(=O)[C@H](CC(N)=O)NC(=O)[C@H](CC(N)=O)NC(=O)C(C)(C)NC(=O)[C@H](CC(C)C)NC(=O)[C@H](CC(N)=O)NC(=O)CNC(=O)CNC(=O)[C@H](Cc1ccccc1)N(C)C(=O)CNC(=O)[C@@H](C)NC(=O)[C@@H](N)Cc1ccc(O)cc1)C(N)=O", "values": [{"measurement": "Activity", "setting": "[1]", "result": 0, "unit": "%"}, {"measurement": "Activity", "setting": "[2]", "result": 16, "unit": "%"}, {"measurement": "Ki", "setting": "[3]", "result": 120, "unit": "nM"}]}
{"compound": "CC1(C)SCCSC[C@@H](NC(=O)[C@@H](N)Cc2ccc(O)cc2)C(=O)N[C@@H](Cc2ccccc2)C(=O)N[C@H]1C(N)=O", "note": "(H-Y[dC]F[dPen]-NH2; linker 2-4 via CH2CH2)", "values": [{"measurement": "Ki", "setting": "[4]", "result": 24.8, "unit": "nM"}, {"measurement": "Ki", "setting": "[5]", "result": 2000, "unit": "nM"}]}
{"compound": "CC(C)C[C@H](NC(=O)[C@H](CO[C@@H]1O[C@H](CO)[C@@H](O)[C@H](O)[C@H]1O)NC(=O)[C@H](CCCCN)NC(=O)[C@H](CC(C)C)NC(=O)[C@H](C)NC(=O)[C@H](CCCCN)NC(=O)[C@H](CCC(=O)O)NC(=O)C(C)(C)NC(=O)[C@H](CC(C)C)NC(=O)[C@H](CC(N)=O)NC(=O)CCCCNC(=O)[C@H](CC(C)C)NC(=O)[C@H](Cc1ccccc1)NC(=O)CNC(=O)[C@@H](NC(=O)[C@@H](N)Cc1ccc(O)cc1)[C@@H](C)O)C(N)=O", "note": "(H-YTGFL[Ava]NL[Aib]EKALKS(βGlc)L-NH2)", "values": [{"measurement": "A50", "setting": "[6]", "result": 0.371, "unit": "nmol"}, {"measurement": "Time", "setting": "[7]", "result": 30, "unit": "min"}, {"measurement": "Ki", "setting": "[8]", "result": 12, "unit": "nM"}, {"measurement": "A50", "setting": "[9]", "result": 0.36, "unit": "µmol/kg"}, {"measurement": "Ki", "setting": "[3]", "result": 1.4, "unit": "nM"}, {"measurement": "Time", "setting": "[10]", "result": 10, "unit": "min"}, {"measurement": "Ki", "setting": "[11]", "result": 3.8, "unit": "nM"}]}
{"compound": "CC(C)C[C@H](NC(=O)[C@H](CO[C@@H]1O[C@H](CO)[C@@H](O)[C@H](O)[C@H]1O)NC(=O)[C@H](CCCCN)NC(=O)[C@H](CC(C)C)NC(=O)[C@H](C)NC(=O)[C@H](CCCCN)NC(=O)[C@H](CCC(=O)O)NC(=O)C(C)(C)NC(=O)[C@H](CC(C)C)NC(=O)[C@H](CC(N)=O)NC(=O)[C@@H]1CCCN1C(=O)[C@H](CC(C)C)NC(=O)[C@H](Cc1ccccc1)NC(=O)CNC(=O)[C@@H](NC(=O)[C@@H](N)Cc1ccc(O)cc1)[C@@H](C)O)C(N)=O", "values": [{"measurement": "A50", "setting": "[6]", "result": 0.739, "unit": "nmol"}, {"measurement": "Time", "setting": "[7]", "result": 30, "unit": "min"}, {"measurement": "Ki", "setting": "[8]", "result": 2.3, "unit": "nM"}, {"measurement": "A50", "setting": "[9]", "result": 0.36, "unit": "µmol/kg"}, {"measurement": "Ki", "setting": "[3]", "result": 2.6, "unit": "nM"}, {"measurement": "Time", "setting": "[10]", "result": 10, "unit": "min"}, {"measurement": "Ki", "setting": "[11]", "result": 3.6, "unit": "nM"}]}
{"compound": "CC(C)C[C@H](NC(=O)[C@H](CO[C@@H]1O[C@H](CO)[C@@H](O)[C@H](O)[C@H]1O)NC(=O)[C@H](CCCCN)NC(=O)[C@H](CC(C)C)NC(=O)[C@H](C)NC(=O)[C@H](CCCCN)NC(=O)[C@H](CCC(=O)O)NC(=O)C(C)(C)NC(=O)[C@H](CC(C)C)NC(=O)[C@H](CC(N)=O)NC(=O)CCCNC(=O)[C@H](CC(C)C)NC(=O)[C@H](Cc1ccccc1)NC(=O)CNC(=O)[C@@H](NC(=O)[C@@H](N)Cc1ccc(O)cc1)[C@@H](C)O)C(N)=O", "note": "(H-YTGFL[GABA]NL[Aib]EKALKS(βGlc)L-NH2)", "values": [{"measurement": "A50", "setting": "[6]", "result": 0.046, "unit": "nmol"}, {"measurement": "Time", "setting": "[7]", "result": 30, "unit": "min"}, {"measurement": "Ki", "setting": "[8]", "result": 11, "unit": "nM"}, {"measurement": "A50", "setting": "[9]", "result": 0.31, "unit": "µmol/kg"}, {"measurement": "Ki", "setting": "[3]", "result": 4.3, "unit": "nM"}, {"measurement": "Time", "setting": "[10]", "result": 10, "unit": "min"}, {"measurement": "Time", "setting": "[12]", "result": 90, "unit": "min"}, {"measurement": "Ki", "setting": "[11]", "result": 4.2, "unit": "nM"}]}
